Source: ChEMBL document CHEMBL2010708, “Rigid Analogues of Antimitotic Indolobenzazepinones: New Insights into Tubulin Binding via Molecular Modeling” (ACS Med Chem Lett, 2011)

Assays:
KB [1] = test: Antiproliferative activity against human KB cells at 10 uM after 72 hrs by fluorescence method; type: functional; conditions: read-out: GI
Outline: (§1)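 KB cells. Growth inhibition was recorded as a percentage at fixed 10 and 1 μM concentrations, with IC50 determined separately for selected compounds.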

KB [2] = test: Antiproliferative activity against human KB cells at 1 uM after 72 hrs by fluorescence method; type: functional; conditions: read-out: GI; outline: as §1
[3] = Inhibition of tubulin polymerization
KB [4] = test: Antiproliferative activity against human KB cells after 72 hrs by fluorescence method; type: functional, cell-based; outline: as §1
HCT-116 [5] = test: Antiproliferative activity against human HCT116 cells at 10 uM after 72 hrs by fluorescence method; type: functional; conditions: HCT-116, 72 h, read-out: GI
Outline: (§2)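 Panel of HCT116, MCF7 and HL60 cancer cells, each paired with a resistant counterpart (HCT15, MCF7R, HL60R). Growth inhibition was recorded as a percentage at 10 and 1 μM of test compound.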

HCT-116 [6] = test: Antiproliferative activity against human HCT116 cells at 1 uM after 72 hrs by fluorescence method; type: functional; conditions: HCT-116, 72 h, read-out: GI; outline: as §2
HCT-15 [7] = test: Antiproliferative activity against human HCT15 cells at 10 uM after 72 hrs by fluorescence method; type: functional; conditions: HCT-15, 72 h, read-out: GI; outline: as §2
HCT-15 [8] = test: Antiproliferative activity against human HCT15 cells at 1 uM after 72 hrs by fluorescence method; type: functional; conditions: HCT-15, 72 h, read-out: GI; outline: as §2
MCF7 [9] = test: Antiproliferative activity against human MCF7 cells at 10 uM after 72 hrs by fluorescence method; type: functional; conditions: MCF7, 72 h, read-out: GI; outline: as §2
MCF7 [10] = test: Antiproliferative activity against human MCF7 cells at 1 uM after 72 hrs by fluorescence method; type: functional; conditions: MCF7, 72 h, read-out: GI; outline: as §2
[11] = Antiproliferative activity against human MCF7/R cells at 10 uM after 72 hrs by fluorescence method; type: functional; conditions: MCF7R, read-out: GI; outline: as §2
[12] = Antiproliferative activity against human MCF7/R cells at 1 uM after 72 hrs by fluorescence method; type: functional; conditions: MCF7R, read-out: GI; outline: as §2
HL-60 [13] = test: Antiproliferative activity against human HL60 cells at 10 uM after 72 hrs by fluorescence method; type: functional; conditions: HL-60, 72 h, read-out: GI; outline: as §2
HL-60 [14] = test: Antiproliferative activity against human HL60 cells at 1 uM after 72 hrs by fluorescence method; type: functional; conditions: HL-60, 72 h, read-out: GI; outline: as §2
[15] = Antiproliferative activity against human HL60R cells at 10 uM after 72 hrs by fluorescence method; type: functional; conditions: read-out: GI; outline: as §2
[16] = Antiproliferative activity against human HL60R cells at 1 uM after 72 hrs by fluorescence method; type: functional; conditions: read-out: GI; outline: as §2

IC50 [3] [nM]	IC50 (KB [4]) [nM]	Compound	inhibition of growth at 10 µM (KB [1]) [%]	inhibition of growth at 1 µM (KB [2]) [%]	inhibition of growth at 10 µM (HCT-116 [5]) [%]	inhibition of growth at 1 µM (HCT-116 [6]) [%]	inhibition of growth at 10 µM (HCT-15 [7]) [%]	inhibition of growth at 1 µM (HCT-15 [8]) [%]	inhibition of growth at 10 µM (MCF7 [9]) [%]	inhibition of growth at 1 µM (MCF7 [10]) [%]	inhibition of growth at 10 µM [11] [%]	inhibition of growth at 1 µM [12] [%]	inhibition of growth at 10 µM (HL-60 [13]) [%]	inhibition of growth at 1 µM (HL-60 [14]) [%]	inhibition of growth at 10 µM [15] [%]	inhibition of growth at 1 µM [16] [%]
5300	900	O=C1NC2CCc3cccc(c32)-c2c1[nH]c1ccccc21 (centres undefined)	81	63	80	64	87	75	39	46	72	67	90	83	81	70
4200	5000	O=C1c2[nH]c3ccccc3c2-c2ccccc2C2CCCN12 (centres undefined)	100	27	81	64	84	78	55	28	75	56	84	49	80	49
4100	2	CC[C@H]1c2ccccc2-c2c([nH]c3ccccc23)C(=O)N1C	100	100	100	91	100	92	96	85	92	75	100	85	89	70
1800	35	CC[C@@H]1NC(=O)c2[nH]c3ccccc3c2-c2ccccc21	100	100	100	85	100	94	92	82	96	84	100	90	95	78
